Assay [1] relates to Mus musculus. Put plainly: Minimum survival time after heparin pretreatment to mice at 0 IU of heparin administered.
The test system of assay [2] is Mus musculus. The assay can be described thus: Effect of heparin pretreatment on the acute toxicity when 0 IU of heparin administered; Activity as % of animals. It is filed as functional. An outline of the steps:
(§1)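 Male OF-1 mice; heparin (low molecular weight, 0, 4000 or 8000 IU in 0.9% NaCl, filter-sterilized) given ip or iv 1 h before iv bolus of prodrug in 0.9% NaCl (10 µL/g body weight) at 172.4 µmol/kg. Acute toxicity scored as % of animals; survival time recorded in days. At least 3 animals per experiment.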

Assay [3] deals with Mus musculus. Put plainly: Effect of heparin pretreatment on the acute toxicity when 4000 IU of heparin administered iv; Activity as % of animals. It is filed as functional. In a few lines: as §1
Assay [4] deals with Mus musculus. Put plainly: Maximum survival time after heparin pretreatment to mice at 8000 IU of heparin administered intraperitoneally. It is filed as functional. An outline of the steps: as §1
Assay [5] concerns Mus musculus. Put plainly: Maximum survival time after heparin pretreatment to mice at 4000 IU of heparin administered intravenously. It counts as functional. In a few lines: as §1
Assay [6] has as its system Mus musculus. Put plainly: Effect of heparin pretreatment on the acute toxicity when 4000 IU of heparin administered ip; Activity as % of animals. It counts as functional. An outline of the steps: as §1
Assay [7] has as its system Mus musculus. Put plainly: Maximum survival time after heparin pretreatment to mice at 4000 IU of heparin administered intraperitoneally. It counts as functional. In a few lines:
as §1

In assay [8] the test system is Mus musculus. The assay can be described thus: Effect of heparin pretreatment on the acute toxicity when 8000 IU of heparin administered ip. It is filed as functional. An outline of the steps:
as §1

`COc1cccc2c1C(=O)c1c(O)c3c(c(O)c1C2=O)C[C@@](O)(C(=O)CO)C[C@@H]3O[C@H]1C[C@H](NC(=O)[C@H](CC(C)C)NC(=O)[C@H](C)NC(=O)[C@H](CC(C)C)NC(=O)CCNC(=O)CCC(=O)[O-])[C@H](O)[C@H](C)O1.[Na+]`: the min survival time with Mus musculus [1] is 9 days. For the same compound, the Acute toxicity in the assay on Mus musculus [2] was 0%.

With `CC(O)C(=O)O.COc1cccc2c1C(=O)c1c(O)c3c(c(O)c1C2=O)C[C@@](O)(C(=O)CO)C[C@@H]3O[C@H]1C[C@H](NC(=O)[C@H](CC(C)C)NC(=O)[C@H](C)NC(=O)[C@H](CC(C)C)NC(=O)CCN)[C@H](O)[C@H](C)O1`, the Acute toxicity in the assay on Mus musculus [3] amounted to 33%; with Mus musculus [6], 37%; in the assay on Mus musculus [2] it was 100%; in the assay on Mus musculus [8], 0%. In addition, the results for the MST with Mus musculus [4], with Mus musculus [5] and in the assay with Mus musculus [7] were 11 days, 11 days and 9 days, respectively. Also, the min survival time with Mus musculus [1] came out at 0 days.

The values are drawn from ChEMBL document CHEMBL1134669, “N-Succinyl-(beta-alanyl-L-leucyl-L-alanyl-L-leucyl)doxorubicin: an extracellularly tumor-activated prodrug devoid of intravenous acute toxicity” (2001).
